Source: ChEMBL document CHEMBL4364256, “Design, synthesis and biological evaluation of antimicrobial diarylimine and -amine compounds targeting the interaction between the bacterial NusB and NusE proteins” (Eur J Med Chem, 2019)
Converted amounts (≈) assume the structure as drawn. The source made the active and inactive calls.

Experiments:
Staphylococcus aureus [1] = experiment: Antimicrobial activity against Staphylococcus aureus ATCC BAA43 incubated for 20 hrs by microdilution method; assay type: functional; settings: ATCC BAA43, 20 h
In short: (§1)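 MIC determined by microdilution following Clinical & Laboratory Standards Institute (CLSI) guidelines, read in µg/mL, against a panel of hospital- and community-acquired MRSA strains.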

Bacillus subtilis = experiment: Inhibition of N-terminal LgBiT-fused Bacillus subtilis NusB expressed in Escherichia coli BL21(DE3)pLysS interaction with C- terminal SmBiT-fused Bacillus subtilis NusE expressed in Escherichia coli BL21(DE3)pLysS at 100 uM preincubated for 10 mins followed by NusE addition and measured after 10 mins by nano-glo luciferase assay relative to control
In short: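 NusB and NusE were mixed 1:1 at 1 µM in PBS, with compound at 100 µM. The read-out was percent inhibition of the NusB-NusE interaction.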

Enterococcus faecium = experiment: Antimicrobial activity against Enterococcus faecium ATCC 19433 incubated for 20 hrs by microdilution method; assay type: functional; settings: ATCC 19433, 20 h
In short: (§2)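 Broth microdilution MIC testing done following CLSI guidelines.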

Streptococcus pneumoniae = experiment: Antimicrobial activity against Streptococcus pneumoniae ATCC 49619 incubated for 20 hrs by microdilution method; assay type: functional; settings: ATCC 49619, 20 h; in short: as §2
Acinetobacter baumannii = experiment: Antimicrobial activity against Acinetobacter baumannii ATCC 19606 incubated for 20 hrs by microdilution method; assay type: functional; settings: ATCC 19606 = CIP 70.34 = JCM 6841, 20 h; in short: as §2
Pseudomonas aeruginosa = experiment: Antimicrobial activity against Pseudomonas aeruginosa ATCC 27853 incubated for 20 hrs by microdilution method; assay type: functional; settings: ATCC 27853, 20 h; in short: as §2
[2] = test system: Enterococcus casseliflavus; experiment: Antimicrobial activity against Enterococcus casseliflavus ATCC 25788 incubated for 20 hrs by microdilution method; assay type: functional; settings: ATCC 25788, 20 h; in short: as §2
[3] = test system: Staphylococcus epidermidis; experiment: Antimicrobial activity against Staphylococcus epidermidis ATCC 12228 incubated for 20 hrs by microdilution method; assay type: functional; settings: ATCC 12228, 20 h; in short: as §2
[4] = Antimicrobial activity against Staphylococcus saprophyticus ATCC 15305 incubated for 20 hrs by microdilution method; assay type: functional, Staphylococcus saprophyticus subsp. saprophyticus; settings: ATCC 15305, 20 h; in short: as §2
Streptococcus pyogenes = experiment: Antimicrobial activity against Streptococcus pyogenes ATCC 19615 incubated for 20 hrs by microdilution method; assay type: functional; settings: ATCC 19615, 20 h; in short: as §2
Streptococcus agalactiae = experiment: Antimicrobial activity against Streptococcus agalactiae ATCC 12386 incubated for 20 hrs by microdilution method; assay type: functional; settings: ATCC 12386, 20 h; in short: as §2
Staphylococcus aureus [5] = experiment: Antimicrobial activity against Staphylococcus aureus ST239 incubated for 20 hrs by microdilution method; assay type: functional; settings: CN79, 20 h; in short: as §1
Staphylococcus aureus [6] = experiment: Antimicrobial activity against Staphylococcus aureus ATCC BAA44 incubated for 20 hrs by microdilution method; assay type: functional; settings: ATCC BAA44, 20 h; in short: as §1
Staphylococcus aureus [7] = experiment: Antimicrobial activity against Staphylococcus aureus HA W231 ST45 incubated for 20 hrs by microdilution method; assay type: functional; settings: HA W231 ST45, 20 h; in short: as §1
Staphylococcus aureus [8] = experiment: Antimicrobial activity against CA-methicillin-resistant Staphylococcus aureus W47 ST30 incubated for 20 hrs by microdilution method; assay type: functional; settings: W47 ST30, 20 h; in short: as §1
Staphylococcus aureus [9] = experiment: Antimicrobial activity against CA-methicillin-resistant Staphylococcus aureus W45 ST59 incubated for 20 hrs by microdilution method; settings: W45 ST59, 20 h
Staphylococcus aureus [10] = experiment: Antimicrobial activity against CA-methicillin-resistant Staphylococcus aureus W46 ST59 incubated for 20 hrs by microdilution method; settings: W46 ST59, 20 h
Staphylococcus aureus [11] = experiment: Antimicrobial activity against Staphylococcus aureus USA300/ST8 incubated for 20 hrs by microdilution method; settings: USA300 ST8, 20 h
Staphylococcus aureus [12] = experiment: Antimicrobial activity against Staphylococcus aureus ST22 11B086169 incubated for 20 hrs by microdilution method; assay type: functional; settings: ST22 11B086169, 20 h; in short: as §1
Staphylococcus aureus [13] = experiment: Antimicrobial activity against CA-methicillin-resistant Staphylococcus aureus W4 ST338 incubated for 20 hrs by microdilution method; assay type: functional; settings: W4 ST338, 20 h; in short: as §1
Staphylococcus aureus [14] = experiment: Antimicrobial activity against CA-methicillin-resistant Staphylococcus aureus W48 ST217 incubated for 20 hrs by microdilution method; settings: W48 ST217, 20 h
Staphylococcus aureus [15] = experiment: Antimicrobial activity against Staphylococcus aureus HA W235 ST5 incubated for 20 hrs by microdilution method; assay type: functional; settings: HA W235 ST5, 20 h; in short: as §1
Erythrocyte = experiment: Hemolytic activity against human erythrocytes at 0.1 to 10 ug/ml incubated for 45 mins; assay type: ADME, cell-based; settings: 0.75 h
In short: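 Hemolysis was tested on human blood cells with compound at 0.1, 1 and 10 µg/mL, judged against a nonhemolytic cut-off value.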

[16] = Apparent permeability across apical to basolateral side in human Caco2 cells by LC-MS/MS analysis; assay type: ADME, cell-based; settings: Caco-2
Staphylococcus aureus [17] = experiment: microbe, parasite or virus in culture; settings: ATCC 25923, 20 h
Staphylococcus aureus [18] = experiment: microbe, parasite or virus in culture; settings: ATCC 29213, 20 h
[19] = microbe, parasite or virus in culture; settings: Enterobacter cloacae, ATCC 13047, 20 h
Bacteria = experiment: Binding affinity to bacterial NusB assessed as change in chiral structure at 2 ug/ml by circular dichroism spectroscopic analysis
In short: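 Circular dichroism spectra were recorded on NusB at 2.0 µg/mL in neutral phosphate buffer, alone and after mixing with compound at a 1:1 ratio. Binding was read as a change in the spectrum.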

[20] = Cytotoxicity against human A549 cells assessed as reduction in cell viability after 48 to 72 hrs by MTT assay; assay type: cell-based
[21] = Cytotoxicity against human HaCaT cells assessed as reduction in cell viability after 48 to 72 hrs by MTT assay; assay type: cell-based
[22] = Therapeutic index, ratio of CC50 for human A549 cells to 1/2 times MIC for Staphylococcus aureus ATCC 25923; assay type: toxicity; settings: read-out: TI
[23] = Therapeutic index, ratio of CC50 for human HaCaT cells to 1/2 times MIC for Staphylococcus aureus ATCC 25923; assay type: toxicity; settings: read-out: TI
Staphylococcus aureus [24] = experiment: Growth inhibition of Staphylococcus aureus ATCC 25923 at 1/4 times MIC preincubated for 24 hrs followed by replating on agar plate and measured after overnight incubation by time-kill assay; assay type: functional, organism-based
Staphylococcus aureus [25] = experiment: Bacteriostatic activity against Staphylococcus aureus ATCC 25923 at 1 to 4 times MIC preincubated for up to 24 hrs followed by replating on agar plate measured after overnight incubation by time-kill assay; assay type: functional, organism-based
Staphylococcus aureus [26] = experiment: Bacteriostatic activity against Staphylococcus aureus ATCC 25923 at 1/4 to 1 times MIC preincubated for up to 24 hrs followed by replating on agar plate and measured after overnight incubation by time-kill assay; assay type: functional, organism-based
Staphylococcus aureus [27] = experiment: Bactericidal activity against Staphylococcus aureus ATCC 25923 at 4 times MIC preincubated for up to 24 hrs followed by replating on agar plate and measured after overnight incubation by time-kill; assay type: functional, organism-based

| Compound | MIC (Staphylococcus aureus [1]) [µg/mL] | inhibition (Bacillus subtilis) [%] | MIC (Enterococcus faecium) [µg/mL] | MIC (Streptococcus pneumoniae) [µg/mL] | MIC (Acinetobacter baumannii) [µg/mL] | MIC (Pseudomonas aeruginosa) [µg/mL] | MIC [2] [µg/mL] | MIC [3] [µg/mL] | MIC [4] [µg/mL] | MIC (Streptococcus pyogenes) [µg/mL] | MIC (Streptococcus agalactiae) [µg/mL] | MIC (Staphylococcus aureus [5]) [µg/mL] | MIC (Staphylococcus aureus [6]) [µg/mL] | MIC (Staphylococcus aureus [7]) [µg/mL] | MIC (Staphylococcus aureus [8]) [µg/mL] | MIC (Staphylococcus aureus [9]) [µg/mL] | MIC (Staphylococcus aureus [10]) [µg/mL] | MIC (Staphylococcus aureus [17]) [µg/mL] | MIC (Staphylococcus aureus [18]) [µg/mL] | MIC [19] [µg/mL] | other results |
| --- | --- | --- | --- | --- | --- | --- | --- | --- | --- | --- | --- | --- | --- | --- | --- | --- | --- | --- | --- | --- | --- |
| O=[N+]([O-])c1ccc(O)c(CNc2cccc(Cl)c2)c1 | 4 (≈ 14.4 µM) | 34.9 | 32 (≈ 115 µM) | 8 (≈ 28.7 µM) | 128 (≈ 459 µM) | > 256 | 32 (≈ 115 µM) | 8 (≈ 28.7 µM) | 16 (≈ 57.4 µM) | 16 (≈ 57.4 µM) | 32 (≈ 115 µM) | 16 (≈ 57.4 µM) | 8 (≈ 28.7 µM) | 8 (≈ 28.7 µM) | 8 (≈ 28.7 µM) | 8 (≈ 28.7 µM) | 8 (≈ 28.7 µM) | 4 (≈ 14.4 µM) | 4 (≈ 14.4 µM) | 256 (≈ 919 µM) | MIC (Staphylococcus aureus [11]): 8 µg/mL (≈ 28.7 µM); MIC (Staphylococcus aureus [12]): 4 µg/mL (≈ 14.4 µM); MIC (Staphylococcus aureus [13]): 8 µg/mL (≈ 28.7 µM); MIC (Staphylococcus aureus [14]): 8 µg/mL (≈ 28.7 µM); MIC (Staphylococcus aureus [15]): 8 µg/mL (≈ 28.7 µM); Activity (Erythrocyte): Non-Toxic; Papp A→B [16]: 14.9 ×10⁻⁶ cm/s |
| CC(C)(C)c1ccccc1NCc1cc([N+](=O)[O-])ccc1O | 2 (≈ 6.66 µM) | 72.2 | 8 (≈ 26.6 µM) | 2 to 8 (≈ 6.66 to 26.6 µM) | > 256 | > 256 | 16 (≈ 53.3 µM) | 1 (≈ 3.33 µM) | 2 (≈ 6.66 µM) | 8 (≈ 26.6 µM) | 8 (≈ 26.6 µM) | 2 (≈ 6.66 µM) | 2 (≈ 6.66 µM) | 2 (≈ 6.66 µM) | 2 (≈ 6.66 µM) | 2 (≈ 6.66 µM) | 2 (≈ 6.66 µM) | 1 (≈ 3.33 µM) | 4 (≈ 13.3 µM) | > 256 | Activity (Bacteria): Active; MIC (Staphylococcus aureus [11]): 2 µg/mL (≈ 6.66 µM); MIC (Staphylococcus aureus [12]): 2 µg/mL (≈ 6.66 µM); MIC (Staphylococcus aureus [13]): 2 µg/mL (≈ 6.66 µM); MIC (Staphylococcus aureus [14]): 2 µg/mL (≈ 6.66 µM); MIC (Staphylococcus aureus [15]): 2 µg/mL (≈ 6.66 µM); CC50 [20]: 13.4 µM; CC50 [21]: 15.1 µM; selectivity ratio [22]: 8; selectivity ratio [23]: 9 |
| C#Cc1cccc(NCc2cc([N+](=O)[O-])cc(Br)c2O)c1 | 2 (≈ 5.76 µM) | 99.6 | 64 (≈ 184 µM) | 32 (≈ 92.2 µM) | 256 (≈ 737 µM) | > 256 | 64 (≈ 184 µM) | 4 (≈ 11.5 µM) | 16 (≈ 46.1 µM) | 32 (≈ 92.2 µM) | 32 (≈ 92.2 µM) | 4 (≈ 11.5 µM) | 16 (≈ 46.1 µM) | 2 (≈ 5.76 µM) | 2 (≈ 5.76 µM) | 2 (≈ 5.76 µM) | 4 (≈ 11.5 µM) | 2 (≈ 5.76 µM) | 2 (≈ 5.76 µM) | > 256 | MIC (Staphylococcus aureus [11]): 4 µg/mL (≈ 11.5 µM); MIC (Staphylococcus aureus [12]): 4 µg/mL (≈ 11.5 µM); MIC (Staphylococcus aureus [13]): 2 µg/mL (≈ 5.76 µM); MIC (Staphylococcus aureus [14]): 2 µg/mL (≈ 5.76 µM); MIC (Staphylococcus aureus [15]): 2 µg/mL (≈ 5.76 µM); CC50 [20]: 79.1 µM; CC50 [21]: 72.2 µM; selectivity ratio [22]: 27; selectivity ratio [23]: 25 |
| C#Cc1cccc(/N=C/c2cc([N+](=O)[O-])ccc2O)c1 |  | 85.3 | > 256 | 16 (≈ 60.1 µM) | 64 (≈ 240 µM) | > 256 |  |  |  |  |  |  |  |  |  |  |  | 8 (≈ 30 µM) | 16 (≈ 60.1 µM) | > 256 | growth inhibition (GI) (Staphylococcus aureus [24]): Active; Activity (Staphylococcus aureus [25]): Active |
| O=[N+]([O-])c1ccc(O)c(CNc2ccccc2Cl)c1 | 2 (≈ 7.18 µM) | 31 | 32 (≈ 115 µM) | 8 (≈ 28.7 µM) | 128 (≈ 459 µM) | > 256 | 32 (≈ 115 µM) | 8 (≈ 28.7 µM) | 8 (≈ 28.7 µM) | 16 (≈ 57.4 µM) | 32 (≈ 115 µM) | 8 (≈ 28.7 µM) | 8 (≈ 28.7 µM) | 4 (≈ 14.4 µM) | 4 (≈ 14.4 µM) | 8 (≈ 28.7 µM) | 4 (≈ 14.4 µM) | 2 (≈ 7.18 µM) | 2 (≈ 7.18 µM) | 256 (≈ 919 µM) | MIC (Staphylococcus aureus [11]): 4 µg/mL (≈ 14.4 µM); MIC (Staphylococcus aureus [12]): 4 µg/mL (≈ 14.4 µM); MIC (Staphylococcus aureus [13]): 4 µg/mL (≈ 14.4 µM); MIC (Staphylococcus aureus [14]): 4 µg/mL (≈ 14.4 µM); MIC (Staphylococcus aureus [15]): 4 µg/mL (≈ 14.4 µM); Activity (Staphylococcus aureus [26]): Active; Activity (Staphylococcus aureus [27]): Active; CC50 [20]: 22.5 µM; CC50 [21]: 20.1 µM; selectivity ratio [22]: 6; selectivity ratio [23]: 6; Activity (Erythrocyte): Non-Toxic; Papp A→B [16]: 16.1 ×10⁻⁶ cm/s |
